Results taken from ChEMBL document CHEMBL1126563, “The inophyllums, novel inhibitors of HIV-1 reverse transcriptase isolated from the Malaysian tree, Calophyllum inophyllum Linn” (J Med Chem, 1993).

Assays:
MOLT-4 = assay: Tested for cytotoxicity in Molt-4 cells by XTT assay; format: functional, cell-based; details: Homo sapiens
Outline: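 Molt-4 cells plated at 3×10^4 cells/well with compound; on day 7 XTT conversion to formazan measured, with trypan blue microscopic examination also used; IC50 derived.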

[1] = target: Human immunodeficiency virus type 1 reverse transcriptase (Human immunodeficiency virus 1, UniProt Q72547); assay: Inhibitory concentration against HIV-1 reverse transcriptase in scintillation proximity assay
Outline: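 Recombinant purified HIV-1 RT (2 nM) with 39 nM 50-mer RNA template annealed to biotinylated 17-mer DNA primer; 75 nM dATP, dCTP, dGTP and [3H]TTP. Buffer 50 mM Tris-HCl pH 8.0, 80 mM KCl, 10 mM MgCl2, 10 mM DTT, 0.012% CHAPS. Enzyme, template-primer and inhibitor (90 μM–0.01 nM) preincubated 15 min at 37 °C; reaction 10 min at 37 °C, EDTA stop, streptavidin scintillant beads, scintillation counting.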

[2] = test system: Human immunodeficiency virus 1; assay: Anti-HIV activity against HIV-1 in Molt-4 cells using 7-day infective assay; format: functional, organism-based; details: Human immunodeficiency virus 1, MOLT-4, 168 h
Outline: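 Molt-4 cells (3×10^4) infected with 50 tissue culture infectious doses of HIV-1; compound added day 0, cultures refed days 1 and 4 with medium containing compound at initial concentration. On day 7 cells spun down and supernatant RT quantified by microassay; IC50 from RT quantitation.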

[3] = Selectivity index is the ratio of cytotoxicity in Molt-4 cells and anti-HIV- IC50; format: functional
Outline: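 Selectivity index = cytotoxicity IC50 (XTT, Molt-4, day 7) divided by anti-HIV IC50 (RT quantitation in supernatant 7 days after HIV-1 infection of Molt-4 cells).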

[4] = target: Human immunodeficiency virus type 1 reverse transcriptase (Human immunodeficiency virus 1, UniProt Q72547, Y181C); assay: Inhibitory concentration against HIV-1 reverse transcriptase mutant (Tyr-181 to Cys)
Outline: (§1)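 Scintillation proximity assay for RNA-dependent DNA polymerase activity of recombinant purified RT. The template is a 50-mer RNA annealed at its 5'-end to a biotinylated 17-mer DNA primer. Buffer is 50 mM Tris-HCl pH 8.0 with 80 mM KCl, 10 mM MgCl2, 10 mM DTT and 0.012% CHAPS. Final levels are 2 nM RT, 39 nM template-primer, 75 nM each dATP/dCTP/dGTP/[3H]TTP, and inhibitor serially diluted over 90 μM–0.01 nM. RT, template-primer and inhibitor are preincubated 15 min at 37 °C. The reaction runs 10 min at 37 °C and is stopped with EDTA. Incorporated label is captured on streptavidin scintillant beads and counted to give IC50.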

[5] = target: Human immunodeficiency virus type 1 reverse transcriptase (Human immunodeficiency virus 1, UniProt Q72547, Y181L); assay: Inhibitory concentration against HIV-1 reverse transcriptase mutant (Tyr-181 to Leu); outline: as §1

IC50 [1] [µM]	Structure (SMILES)	IC50 (MOLT-4) [µM]	further results
10	C[C@H]1Oc2c3c(c4c(-c5ccccc5)cc(=O)oc4c2C(=O)[C@@H]1C)OC(C)(C)C=C3	18	–
0.7	CC(C)=CCN1Cc2cc(Cl)cc3[nH]c(=S)n(c23)C[C@@H]1C	19	IC50 [2]: 0.19 µM; Selectivity index [3]: 100
46	C[C@@H]1[C@H](C(=O)c2ccc(Br)cc2)c2c(c3c(c4c(-c5ccccc5)cc(=O)oc24)OC(C)(C)C=C3)O[C@@H]1C	–	–
> 100	CC(=O)O[C@H]1c2c(c3c(c4c(-c5ccccc5)cc(=O)oc24)OC(C)(C)C=C3)O[C@H](C)[C@H]1C	–	–
0.72	CC(=O)O[C@@H]1c2c(c3c(c4c(-c5ccccc5)cc(=O)oc24)OC(C)(C)C=C3)O[C@H](C)[C@H]1C	–	–
> 100	CC1[C@H](O)c2c(c3c(c4c(-c5ccccc5)cc(=O)oc24)O[C@@H]2[C@H]3C2(C)C)O[C@@H]1C (single isomer, unassigned)	–	–
100	C[C@@H]1C(=O)c2c(c3c(c4c(-c5ccccc5)cc(=O)oc24)OC(C)(C)C=C3)O[C@@H]1C	6.2	–
9	CC1=Cc2c(c3c(c4c(-c5ccccc5)cc(=O)oc24)OC(C)(C)C=C3)O[C@@H]1C	–	–
> 100	C[C@H]1Oc2c3c(c(/C(=C\C(=O)O)c4ccccc4)c(O)c2C(=O)[C@@H]1C)OC(C)(C)C=C3	–	–
70	CC1[C@H](O)c2c(c3c(c4c(-c5ccccc5)cc(=O)oc24)O[C@H]2[C@@H]3C2(C)C)O[C@@H]1C (single isomer, unassigned)	–	–
> 100	C[C@@H]1C(=O)c2c(O)c(/C(=C\C(=O)O)c3ccccc3)c3c(c2O[C@@H]1C)C=CC(C)(C)O3	–	–

Structure (SMILES)	IC50 [1] [µM]	IC50 (MOLT-4) [µM]	further results
C[C@H]1[C@@H](C)Oc2c3c(c4c(-c5ccccc5)cc(=O)oc4c2[C@@H]1O)OC(C)(C)C=C3	11	15	–
C[C@@H]1[C@@H](C)Oc2c3c(c4c(-c5ccccc5)cc(=O)oc4c2[C@@H]1O)OC(C)(C)C=C3	0.13	25	IC50 [2]: 1.6 µM; Selectivity index [3]: 16
C[C@H]1[C@H](O)c2c(c3c(c4c(-c5ccccc5)cc(=O)oc24)OC(C)(C)C=C3)O[C@@H]1C	0.038	55	IC50 [2]: 1.4 µM; Selectivity index [3]: 39; IC50 [4]: 0.16 µM; IC50 [5]: 0.41 µM
C[C@@H]1[C@H](O)c2c(c3c(c4c(-c5ccccc5)cc(=O)oc24)OC(C)(C)C=C3)O[C@@H]1C	30	33	–
